Measurements published in ChEMBL document CHEMBL3045650, “Design, synthesis, and 3D-QSAR analysis of novel 1,3,4-oxadiazol-2(3H)-ones as protoporphyrinogen oxidase inhibitors” (J Agric Food Chem, 2010).

Tests used:
Digitaria sanguinalis = assay: Post-emergence herbicidal activity against Digitaria sanguinalis (hairy crabgrass) assessed as growth inhibition at emulsified concentrate of 150 g/ai ha after 15 days by greenhouse test; type: functional
In short: (§1)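 About 20 seeds sown 1–3 cm deep, grown at 15–30 °C and 50% RH. Monocot seedlings sprayed postemergence at the one-leaf stage with a 100 g/L emulsifiable concentrate (DMF/Tween-80) diluted in water, 150 g ai/ha. Untreated and solvent controls included. Visual rating at 15 days, three replicates.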

Echinochloa crus-galli = assay: Post-emergence herbicidal activity against Echinochloa crus-galli (barnyard grass) assessed as growth inhibition at emulsified concentrate of 150 g/ai ha after 15 days by greenhouse test; type: functional; in short: as §1
Eclipta prostrata [1] = assay: Post-emergence herbicidal activity against Eclipta prostrata assessed as growth inhibition at emulsified concentrate of 75 g/ai ha after 15 days by greenhouse test; type: functional
In short: (§2)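 Compounds were made up as 100 g/L emulsifiable concentrates in DMF with Tween-80, then diluted in water. About 20 seeds were sown 1-3 cm deep in pots and grown in a greenhouse at 15-30 °C and 50% relative humidity. Sprays were applied postemergence at the two-leaf stage. Untreated and DMF + Tween-80 solvent controls were included. Injury was scored visually 15 days after treatment, with three replicates per treatment.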

Eclipta prostrata [2] = assay: Post-emergence herbicidal activity against Eclipta prostrata assessed as growth inhibition at emulsified concentrate of 37.5 g/ai ha after 15 days by greenhouse test; type: functional; in short: as §2
Rumex acetosa [3] = assay: Post-emergence herbicidal activity against Rumex acetosa assessed as growth inhibition at emulsified concentrate of 150 g/ai ha after 15 days by greenhouse test; type: functional
Rumex acetosa [4] = assay: Post-emergence herbicidal activity against Rumex acetosa assessed as growth inhibition at emulsified concentrate of 75 g/ai ha after 15 days by greenhouse test; type: functional
Rumex acetosa [5] = assay: Post-emergence herbicidal activity against Rumex acetosa assessed as growth inhibition at emulsified concentrate of 37.5 g/ai ha after 15 days by greenhouse test; type: functional
Amaranthus retroflexus [6] = assay: Post-emergence herbicidal activity against Amaranthus retroflexus assessed as growth inhibition at emulsified concentrate of 75 g/ai ha after 15 days by greenhouse test; type: functional; in short: as §2
Amaranthus retroflexus [7] = assay: Post-emergence herbicidal activity against Amaranthus retroflexus assessed as growth inhibition at emulsified concentrate of 37.5 g/ai ha after 15 days by greenhouse test; type: functional; in short: as §2
Cyperus iria [8] = assay: Post-emergence herbicidal activity against Cyperus iria assessed as growth inhibition at emulsified concentrate of 150 g/ai ha after 15 days by greenhouse test; type: functional
Cyperus iria [9] = assay: Post-emergence herbicidal activity against Cyperus iria assessed as growth inhibition at emulsified concentrate of 75 g/ai ha after 15 days by greenhouse test; type: functional
Cyperus iria [10] = assay: Post-emergence herbicidal activity against Cyperus iria assessed as growth inhibition at emulsified concentrate of 37.5 g/ai ha after 15 days by greenhouse test; type: functional
Abutilon theophrasti [11] = assay: Post-emergence herbicidal activity against Abutilon theophrasti (velvetleaf) assessed as growth inhibition at emulsified concentrate of 150 g/ai ha after 15 days by greenhouse test; type: functional
Abutilon theophrasti [12] = assay: Post-emergence herbicidal activity against Abutilon theophrasti (velvetleaf) assessed as growth inhibition at emulsified concentrate of 37.5 g/ai ha after 15 days by greenhouse test; type: functional
Abutilon theophrasti [13] = assay: Post-emergence herbicidal activity against Abutilon theophrasti (velvetleaf) assessed as growth inhibition at emulsified concentrate of 75 g/ai ha after 15 days by greenhouse test; type: functional
Polygonum humifusum [14] = assay: Post-emergence herbicidal activity against Polygonum humifusum assessed as growth inhibition at emulsified concentrate of 150 g/ai ha after 15 days by greenhouse test; type: functional
Polygonum humifusum [15] = assay: Post-emergence herbicidal activity against Polygonum humifusum assessed as growth inhibition at emulsified concentrate of 75 g/ai ha after 15 days by greenhouse test; type: functional
Polygonum humifusum [16] = assay: Post-emergence herbicidal activity against Polygonum humifusum assessed as growth inhibition at emulsified concentrate of 37.5 g/ai ha after 15 days by greenhouse test; type: functional
Brassica juncea [17] = assay: Post-emergence herbicidal activity against Brassica juncea assessed as growth inhibition at emulsified concentrate of 75 g/ai ha after 15 days by greenhouse test; type: functional; in short: as §2
Brassica juncea [18] = assay: Post-emergence herbicidal activity against Brassica juncea assessed as growth inhibition at emulsified concentrate of 37.5 g/ai ha after 15 days by greenhouse test; type: functional; in short: as §2
Eclipta prostrata [19] = assay: Post-emergence herbicidal activity against Eclipta prostrata assessed as growth inhibition at emulsified concentrate of 150 g/ai ha after 15 days by greenhouse test; type: functional
In short: (§3)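 About 20 seeds sown 1–3 cm deep, grown at 15–30 °C and 50% RH. Dicot seedlings sprayed postemergence at the two-leaf stage with a 100 g/L emulsifiable concentrate (DMF/Tween-80) diluted in water, 150 g ai/ha. Untreated and solvent controls included. Visual rating at 15 days, three replicates.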

Amaranthus retroflexus [20] = assay: Post-emergence herbicidal activity against Amaranthus retroflexus assessed as growth inhibition at emulsified concentrate of 150 g/ai ha after 15 days by greenhouse test; type: functional; in short: as §3
Brassica juncea [21] = assay: Post-emergence herbicidal activity against Brassica juncea assessed as growth inhibition at emulsified concentrate of 150 g/ai ha after 15 days by greenhouse test; type: functional; in short: as §3
Poa annua = assay: Post-emergence herbicidal activity against Poa annua assessed as growth inhibition at emulsified concentrate of 150 g/ai ha after 15 days by greenhouse test; type: functional; in short: as §1
[22] = target: T1, Protoporphyrinogen oxidase (Homo sapiens, UniProt P50336); assay: Inhibition of Homo sapiens (human) recombinant protoporphyrinogen oxidase expressed in Escherichia coli JM109 assessed as oxidation of protoporphyrinogen IX substrate by fluorescence assay
T1 sequence (P50336 whole entry): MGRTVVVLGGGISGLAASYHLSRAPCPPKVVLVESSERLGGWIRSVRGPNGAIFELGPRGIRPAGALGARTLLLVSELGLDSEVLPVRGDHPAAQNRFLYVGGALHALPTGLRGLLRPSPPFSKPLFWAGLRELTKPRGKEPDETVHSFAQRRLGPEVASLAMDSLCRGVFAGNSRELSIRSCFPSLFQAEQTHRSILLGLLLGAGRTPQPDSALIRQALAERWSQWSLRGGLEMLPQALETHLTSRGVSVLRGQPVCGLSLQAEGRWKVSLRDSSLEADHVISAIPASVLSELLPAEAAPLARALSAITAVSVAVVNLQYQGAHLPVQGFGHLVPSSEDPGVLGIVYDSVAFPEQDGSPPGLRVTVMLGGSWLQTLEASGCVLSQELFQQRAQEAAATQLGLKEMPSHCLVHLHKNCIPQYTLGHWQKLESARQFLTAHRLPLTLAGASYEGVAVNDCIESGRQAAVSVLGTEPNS

## CC(C)OC(=O)CSc1nc2cc(-n3nc(C(C)(C)C)oc3=O)c(F)cc2s1
Digitaria sanguinalis
  inhibition (INH): 0%
Echinochloa crus-galli
  inhibition (INH): 0%
Eclipta prostrata [1]
  inhibition (INH): 0%
Eclipta prostrata [2]
  inhibition (INH): 0%
Rumex acetosa [3]
  inhibition (INH): 70%
Rumex acetosa [4]
  inhibition (INH): 60%
Rumex acetosa [5]
  inhibition (INH): 50%
Amaranthus retroflexus [6]
  inhibition (INH): 85%
Amaranthus retroflexus [7]
  inhibition (INH): 0%
Cyperus iria [8]
  inhibition (INH): 60%
Cyperus iria [9]
  inhibition (INH): 50%
Cyperus iria [10]
  inhibition (INH): 50%
Abutilon theophrasti [11]
  inhibition (INH): 0%
Abutilon theophrasti [12]
  inhibition (INH): 0%
Abutilon theophrasti [13]
  inhibition (INH): 0%
Polygonum humifusum [14]
  inhibition (INH): 60%
Polygonum humifusum [15]
  inhibition (INH): 40%
Polygonum humifusum [16]
  inhibition (INH): 40%
Brassica juncea [17]
  inhibition (INH): 50%
Brassica juncea [18]
  inhibition (INH): 40%
Eclipta prostrata [19]
  inhibition (INH): 70%
Amaranthus retroflexus [20]
  inhibition (INH): 90%
Brassica juncea [21]
  inhibition (INH): 40%
Poa annua
  inhibition (INH): 0%
[22]
  Ki: 1.17 µM
